Results taken from ChEMBL document CHEMBL1126641, “Synthesis and opioid activity of dynorphin A-(1-13)NH2 analogues containing cis- and trans-4-aminocyclohexanecarboxylic acid” (J Med Chem, 1993).
Where “and” joins values, the source holds several entries; their conditions need not be identical. Equal values may be shown once. Residues, ends and D or L forms follow the SMILES beside them.

Experiments:
[1] = target: Delta-type opioid receptor (Rattus norvegicus, UniProt P33533); test: Compound was tested for binding affinity towards delta-opioid receptor in rat forebrain membrane using [3H]DPDPE; type: cell membranes
Sequence of Delta-type opioid receptor (P33533 whole entry): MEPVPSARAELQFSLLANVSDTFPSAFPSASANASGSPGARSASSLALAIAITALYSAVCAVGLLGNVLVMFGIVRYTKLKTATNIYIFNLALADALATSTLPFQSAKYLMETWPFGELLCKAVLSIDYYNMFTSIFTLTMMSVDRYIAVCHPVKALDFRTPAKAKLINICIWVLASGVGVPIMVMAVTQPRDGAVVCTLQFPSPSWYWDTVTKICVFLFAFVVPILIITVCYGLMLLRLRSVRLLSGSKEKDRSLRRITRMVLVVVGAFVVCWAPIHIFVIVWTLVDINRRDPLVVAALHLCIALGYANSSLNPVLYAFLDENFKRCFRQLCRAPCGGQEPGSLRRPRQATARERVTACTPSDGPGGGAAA

[2] = target: Kappa-type opioid receptor (Cavia porcellus, UniProt P41144); test: Compound was tested for binding affinity towards kappa opioid receptor in guinea pig cerebellar membrane using [3H]bremazocine; type: cell membranes, Cerebellum
Sequence of Kappa-type opioid receptor (P41144 whole entry): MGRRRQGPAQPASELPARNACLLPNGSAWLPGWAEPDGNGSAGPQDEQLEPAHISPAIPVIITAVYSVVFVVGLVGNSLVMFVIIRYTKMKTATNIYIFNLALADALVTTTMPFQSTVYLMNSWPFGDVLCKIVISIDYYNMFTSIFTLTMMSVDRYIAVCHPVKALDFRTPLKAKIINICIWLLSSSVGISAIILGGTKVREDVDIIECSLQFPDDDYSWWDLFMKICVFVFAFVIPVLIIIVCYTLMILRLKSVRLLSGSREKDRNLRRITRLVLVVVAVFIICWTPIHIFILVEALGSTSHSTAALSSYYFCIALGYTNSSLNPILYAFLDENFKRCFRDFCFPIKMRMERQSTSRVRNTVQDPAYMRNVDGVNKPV
Outline: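 Competitive inhibition of [3H]bremazocine binding to guinea pig cerebellar membranes. The incubation mixtures contained 100 nM DAMGO. Affinity is reported as Ki.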

[3] = target: T1, Opioid receptors; mu/kappa/delta (Homo sapiens, UniProt P41145+P41143+P35372); test: Opioid receptor activity in guinea pig ileum assay; type: tissue-based, Cavia porcellus; conditions: target entry is the homologue from another species
T1 sequence (P35372 whole entry, looked up): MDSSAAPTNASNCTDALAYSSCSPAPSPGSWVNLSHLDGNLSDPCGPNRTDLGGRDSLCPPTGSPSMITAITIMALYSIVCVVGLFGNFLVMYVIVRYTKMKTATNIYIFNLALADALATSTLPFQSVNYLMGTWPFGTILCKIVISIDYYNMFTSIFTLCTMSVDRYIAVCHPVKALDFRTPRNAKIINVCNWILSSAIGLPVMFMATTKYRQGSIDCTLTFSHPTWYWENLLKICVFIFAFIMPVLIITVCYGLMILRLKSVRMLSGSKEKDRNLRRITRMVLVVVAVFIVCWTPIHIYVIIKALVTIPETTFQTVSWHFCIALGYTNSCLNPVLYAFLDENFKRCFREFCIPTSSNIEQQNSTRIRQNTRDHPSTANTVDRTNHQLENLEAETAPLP
T1 sequence (P41143 whole entry, looked up): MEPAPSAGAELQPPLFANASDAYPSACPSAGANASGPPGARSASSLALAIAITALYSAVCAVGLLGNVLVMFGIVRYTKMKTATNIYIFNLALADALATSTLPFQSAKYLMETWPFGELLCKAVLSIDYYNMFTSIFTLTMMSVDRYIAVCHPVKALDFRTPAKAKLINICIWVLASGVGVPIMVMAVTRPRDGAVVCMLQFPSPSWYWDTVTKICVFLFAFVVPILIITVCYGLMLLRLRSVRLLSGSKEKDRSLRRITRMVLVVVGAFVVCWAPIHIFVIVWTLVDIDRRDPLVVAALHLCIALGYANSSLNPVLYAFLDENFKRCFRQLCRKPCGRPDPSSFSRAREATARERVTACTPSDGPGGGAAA
T1 sequence (P41145 whole entry, looked up): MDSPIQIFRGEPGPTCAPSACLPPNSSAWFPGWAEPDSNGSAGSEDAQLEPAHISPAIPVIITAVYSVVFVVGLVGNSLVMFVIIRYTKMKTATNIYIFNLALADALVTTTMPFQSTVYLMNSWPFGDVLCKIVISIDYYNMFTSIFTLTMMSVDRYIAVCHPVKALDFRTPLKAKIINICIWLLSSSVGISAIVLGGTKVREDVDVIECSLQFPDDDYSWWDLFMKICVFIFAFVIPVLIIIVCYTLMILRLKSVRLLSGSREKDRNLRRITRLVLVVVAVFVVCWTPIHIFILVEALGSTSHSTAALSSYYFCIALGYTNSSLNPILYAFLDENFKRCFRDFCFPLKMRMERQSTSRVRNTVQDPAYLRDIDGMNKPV

Mu-type opioid receptor = Mu-type opioid receptor (Rattus norvegicus, UniProt P33535); test: Compound was tested for binding affinity towards mu-opioid receptor in rat forebrain membrane using [3H]DAMGO; type: cell membranes
Sequence of Mu-type opioid receptor (P33535 whole entry): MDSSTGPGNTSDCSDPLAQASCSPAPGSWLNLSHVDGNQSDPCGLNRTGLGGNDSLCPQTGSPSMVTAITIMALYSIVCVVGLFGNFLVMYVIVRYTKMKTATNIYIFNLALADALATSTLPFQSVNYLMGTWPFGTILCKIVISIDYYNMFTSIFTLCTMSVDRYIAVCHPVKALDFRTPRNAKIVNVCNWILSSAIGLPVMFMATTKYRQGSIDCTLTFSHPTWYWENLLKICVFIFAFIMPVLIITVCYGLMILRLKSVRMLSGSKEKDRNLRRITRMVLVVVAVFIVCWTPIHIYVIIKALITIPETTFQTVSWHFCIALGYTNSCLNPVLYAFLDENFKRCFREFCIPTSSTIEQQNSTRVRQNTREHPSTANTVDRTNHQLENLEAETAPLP

[4] = target: T1, Opioid receptors; mu/kappa/delta; test: ratio is kappa/mu/delta opioid receptors; type: protein assay
Outline: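 The Ki ratio κ/μ/δ is taken from three binding assays. κ: [3H]bremazocine on guinea pig cerebellar membranes, with 100 nM DAMGO present. μ: [3H]DAMGO on rat forebrain membranes. δ: [3H]DPDPE on rat forebrain membranes.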

| SMILES | Ki [1] | Ki [2] | IC50 [3] [µM] | Ki (Mu-type opioid receptor) | Ratio [4] |
| --- | --- | --- | --- | --- | --- |
| CC[C@H](C)[C@H](NC(=O)[C@H](CCCN=C(N)N)NC(=O)[C@H](CCCN=C(N)N)NC(=O)[C@H](CC(C)C)NC(=O)[C@H](Cc1ccccc1)NC(=O)C1CCC(NC(=O)[C@@H](N)Cc2ccc(O)cc2)CC1)C(=O)N[C@@H](CCCN=C(N)N)C(=O)N1CCC[C@H]1C(=O)N[C@@H](CCCCN)C(=O)N[C@@H](CC(C)C)C(=O)N[C@@H](CCCCN)C(N)=O (stereo partly specified) (HELM PEPTIDE1{Y.[O=C(C1CCC(N[*:1])CC1)[*:2]].F.L.R.R.I.R.P.K.L.K.[am]}$$$$V2.0) | 1.37 µM and 1.91 µM | 0.0134 µM and 0.0091 µM | 4.09 | 0.275 µM and 0.117 µM | 4.62 and 3.66 |
| CC[C@H](C)[C@H](NC(=O)[C@H](CCCN=C(N)N)NC(=O)[C@H](CCCN=C(N)N)NC(=O)[C@H](CC(C)C)NC(=O)[C@H](Cc1ccccc1)NC(=O)CNC(=O)CNC(=O)[C@@H](N)Cc1ccc(O)cc1)C(=O)N[C@@H](CCCN=C(N)N)C(=O)N1CCC[C@H]1C(=O)N[C@@H](CCCCN)C(=O)N[C@@H](CC(C)C)C(=O)N[C@@H](CCCCN)C(N)=O | 0.00388 µM | 0.000146 µM | 0.00024 | 0.000194 µM |  |
| CC[C@H](C)[C@H](NC(=O)[C@H](CCCN=C(N)N)NC(=O)[C@H](CCCN=C(N)N)NC(=O)[C@H](CC(C)C)NC(=O)[C@H](Cc1ccccc1)NC(=O)CNC(=O)C(C)(C)NC(=O)[C@@H](N)Cc1ccc(O)cc1)C(=O)N[C@@H](CCCN=C(N)N)C(=O)N1CCC[C@H]1C(=O)N[C@@H](CCCCN)C(=O)N[C@@H](CC(C)C)C(=O)N[C@@H](CCCCN)C(N)=O (HELM PEPTIDE1{Y.[Aib].G.F.L.R.R.I.R.P.K.L.K.[am]}$$$$V2.0) |  | 0.05 µM |  | 0.01 µM |  |
